Laboratory results as given in ChEMBL document CHEMBL1944546, “Structure-activity relationships of novel alkylides: 3-O-arylalkyl clarithromycin derivatives with improved antibacterial activities” (2012).
≈ marks a conversion by molar mass, not a printed value.

Tests used:
[1] = tested on: Streptococcus dysgalactiae; test: Antibacterial activity against efflux, erythromycin-resistant Streptococcus dysgalactiae A 1 by broth microdilution method; type: functional
In short: (§1)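 MIC by broth microdilution following CLSI (2010) recommendations, using clinical isolates identified by 16S rDNA sequencing and labelled by genotype and phenotype. S. aureus ATCC 29213 and S. pneumoniae ATCC 49619 were run as control strains, and azithromycin, clarithromycin and 3-OH-clarithromycin were tested as reference agents.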

Streptococcus pyogenes [2] = test: Antibacterial activity against erythromycin-susceptible Streptococcus pyogenes A 3 by broth microdilution method; type: functional
In short: (§2)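 MIC read by broth microdilution following CLSI (2010) guidance. The clinical isolates were identified by 16S rDNA sequencing and labelled by genotype and phenotype. S. aureus ATCC 29213 and S. pneumoniae ATCC 49619 were the control strains. Azithromycin, clarithromycin and 3-OH-clarithromycin were run as reference compounds.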

[3] = tested on: Streptococcus dysgalactiae; test: Ratio of MIC for clarithromycin to compound for efflux, erythromycin-resistant Streptococcus dysgalactiae A 1 by broth microdilution method; type: functional
In short: (§3)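 MICs of the test compounds and of the reference macrolides (azithromycin, clarithromycin) were determined side by side by broth microdilution following CLSI (2010). The clinical isolates were identified by 16S rDNA sequencing and labelled by genotype and phenotype. S. aureus ATCC 29213 and S. pneumoniae ATCC 49619 served as control strains.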

[4] = tested on: Streptococcus dysgalactiae; test: Ratio of MIC for azithromycin to compound for efflux, erythromycin-resistant Streptococcus dysgalactiae A 1 by broth microdilution method; type: functional; in short: as §3
Streptococcus pneumoniae [5] = test: Antibacterial activity against efflux,penicillin-susceptible Streptococcus pneumoniae PU 09 by broth microdilution method; type: functional; in short: as §2
[6] = tested on: Staphylococcus epidermidis; test: Ratio of MIC for azithromycin to compound for methicillin-susceptible, inducible MLS-resistant Staphylococcus epidermidis E1 by broth microdilution method; type: functional
Streptococcus pneumoniae [7] = test: Antibacterial activity against erythromycin-susceptible Streptococcus pneumoniae ATCC 49619 by broth microdilution method; type: functional; in short: as §2
[8] = tested on: Staphylococcus epidermidis; test: Ratio of MIC for clarithromycin to compound for methicillin-susceptible, inducible MLS-resistant Staphylococcus epidermidis E1 by broth microdilution method; type: functional
Streptococcus pneumoniae [9] = test: Antibacterial activity against penicillin-susceptible, constitutive MLS-resistant Streptococcus pneumoniae PU 27 by broth microdilution method; type: functional; in short: as §1
Staphylococcus aureus [10] = test: Antibacterial activity against methicillin-, constitutive MLS-resistant […] by broth microdilution method; type: functional; in short: as §1
Staphylococcus aureus [11] = test: Antibacterial activity against methicillin-susceptible, inducible MLS-resistant Staphylococcus aureus PU 64 by broth microdilution method; type: functional; in short: as §1
Streptococcus pneumoniae [12] = test: Ratio of MIC for azithromycin to compound for efflux,penicillin-susceptible Streptococcus pneumoniae PU 09 by broth microdilution method; type: functional; in short: as §3
Staphylococcus aureus [13] = test: Antibacterial activity against methicillin-, inducible MLS-resistant […] by broth microdilution method; type: functional; in short: as §1
Streptococcus pneumoniae [14] = test: Antibacterial activity against penicillin-, constitutive MLS-resistant Streptococcus pneumoniae PU 11 by broth microdilution method; type: functional; in short: as §1
Streptococcus pneumoniae [15] = test: Ratio of MIC for clarithromycin to compound for efflux,penicillin-susceptible Streptococcus pneumoniae PU 09 by broth microdilution method; type: functional; in short: as §3
[16] = tested on: Staphylococcus epidermidis; test: Antibacterial activity against methicillin-resistant, constitutive MLS-resistant Staphylococcus epidermidis E2 by broth microdilution method; type: functional; in short: as §1
Staphylococcus hominis [17] = test: Ratio of MIC for clarithromycin to compound for methicillin-resistant, coagulase-negative, inducible MLS-resistant Staphylococcus hominis E3 by broth microdilution method; type: functional; in short: as §3
[18] = tested on: Staphylococcus haemolyticus; test: Antibacterial activity against methicillin-resistant, coagulase-negative, constitutive MLS-resistant Staphylococcus haemolyticus PU 19 by broth microdilution method; type: functional; in short: as §1
Staphylococcus aureus [19] = test: Antibacterial activity against erythromycin-susceptible Staphylococcus aureus ATCC 29213 by broth microdilution method; type: functional; in short: as §2
Staphylococcus hominis [20] = test: Antibacterial activity against methicillin-resistant, coagulase-negative, inducible MLS-resistant Staphylococcus hominis E3 by broth microdilution method; type: functional; in short: as §1
[21] = tested on: Staphylococcus epidermidis; test: Antibacterial activity against methicillin-susceptible, inducible MLS-resistant Staphylococcus epidermidis E1 by broth microdilution method; type: functional; in short: as §1
Staphylococcus hominis [22] = test: Ratio of MIC for azithromycin to compound for methicillin-resistant, coagulase-negative, inducible MLS-resistant Staphylococcus hominis E3 by broth microdilution method; type: functional; in short: as §3
Streptococcus pyogenes [23] = test: Antibacterial activity against constitutive MLS-resistant Streptococcus pyogenes A 2 by broth microdilution method; type: functional; in short: as §1
Staphylococcus aureus [24] = test: Antibacterial activity against methicillin-, inducible MLS-resistant Staphylococcus aureus PU 32 by broth microdilution method

Structure (SMILES)	MIC [1]	MIC (Streptococcus pyogenes [2])	MIC (Streptococcus pneumoniae [5])	Ratio [6]	MIC (Streptococcus pneumoniae [7])	Ratio [8]	MIC (Streptococcus pneumoniae [9])	MIC (Staphylococcus aureus [10])	MIC (Staphylococcus aureus [11])	MIC (Streptococcus pneumoniae [14])	MIC [16]	MIC [18]	MIC (Staphylococcus aureus [19])	MIC (Staphylococcus hominis [20])	MIC [21]	MIC (Streptococcus pyogenes [23])	MIC (Staphylococcus aureus [24])	other results
CC[C@H]1OC(=O)[C@H](C)[C@@H](O/C=C\Cc2cncnc2)[C@H](C)[C@@H](O[C@@H]2O[C@H](C)C[C@H](N(C)C)[C@H]2O)[C@](C)(OC)C[C@@H](C)/C(=N\O)[C@H](C)[C@H]2OC(=O)O[C@@]21C	0.125 µg/mL (≈ 0.167 µM)	0.016 µg/mL (≈ 0.0214 µM)	0.125 µg/mL (≈ 0.167 µM)	1024	0.032 µg/mL (≈ 0.0427 µM)	1024	1 µg/mL (≈ 1.34 µM)	> 256 µg/mL	0.25 µg/mL (≈ 0.334 µM)	> 256 µg/mL	> 256 µg/mL	> 256 µg/mL	0.5 µg/mL (≈ 0.668 µM)	0.25 µg/mL (≈ 0.334 µM)	0.25 µg/mL (≈ 0.334 µM)	> 256 µg/mL		Ratio [3]: 32; Ratio [4]: 32; Ratio (Streptococcus pneumoniae [12]): 32; MIC (Staphylococcus aureus [13]): 0.25 µg/mL (≈ 0.334 µM); Ratio (Streptococcus pneumoniae [15]): 32; Ratio (Staphylococcus hominis [17]): 1024; Ratio (Staphylococcus hominis [22]): 1024
CC[C@H]1OC(=O)[C@H](C)[C@@H](OCCCc2cncnc2)[C@H](C)[C@@H](O[C@@H]2O[C@H](C)C[C@H](N(C)C)[C@H]2O)[C@](C)(OC)C[C@@H](C)/C(=N\O)[C@H](C)[C@@H](O)[C@]1(C)O	2 µg/mL (≈ 2.76 µM)	0.5 µg/mL (≈ 0.69 µM)	2 µg/mL (≈ 2.76 µM)	>16	1 µg/mL (≈ 1.38 µM)	>16	64 µg/mL (≈ 88.3 µM)	> 256 µg/mL	8 µg/mL (≈ 11 µM)	> 256 µg/mL	> 256 µg/mL	> 256 µg/mL	8 µg/mL (≈ 11 µM)	> 256 µg/mL	16 µg/mL (≈ 22.1 µM)	> 256 µg/mL	8 µg/mL (≈ 11 µM)	
CC[C@H]1OC(=O)[C@H](C)[C@@H](OC/C=C/c2cncnc2)[C@H](C)[C@@H](O[C@@H]2O[C@H](C)C[C@H](N(C)C)[C@H]2O)[C@](C)(OC)C[C@@H](C)C(=O)[C@H](C)[C@@H](O)[C@]1(C)O	16 µg/mL (≈ 22.6 µM)	8 µg/mL (≈ 11.3 µM)	16 µg/mL (≈ 22.6 µM)		8 µg/mL (≈ 11.3 µM)		128 µg/mL (≈ 181 µM)	> 256 µg/mL	> 256 µg/mL	128 µg/mL (≈ 181 µM)	> 256 µg/mL	> 256 µg/mL	> 256 µg/mL	> 256 µg/mL	> 256 µg/mL	> 256 µg/mL	> 256 µg/mL	
CC[C@H]1OC(=O)[C@H](C)[C@@H](OCCCc2cncnc2)[C@H](C)[C@@H](O[C@@H]2O[C@H](C)C[C@H](N(C)C)[C@H]2O)[C@](C)(OC)C[C@@H](C)/C(=N\OCc2ccccc2Cl)[C@H](C)[C@H]2OC(=O)O[C@@]21C	4 µg/mL (≈ 4.57 µM)	1 µg/mL (≈ 1.14 µM)	2 µg/mL (≈ 2.28 µM)		1 µg/mL (≈ 1.14 µM)		32 µg/mL (≈ 36.6 µM)	> 256 µg/mL	> 256 µg/mL	> 256 µg/mL	> 256 µg/mL	> 256 µg/mL	16 µg/mL (≈ 18.3 µM)	> 256 µg/mL	> 256 µg/mL	32 µg/mL (≈ 36.6 µM)	16 µg/mL (≈ 18.3 µM)	
CC[C@H]1OC(=O)[C@H](C)[C@@H](OC/C=C/c2cncnc2)[C@H](C)[C@@H](O[C@@H]2O[C@H](C)C[C@H](N(C)C)[C@H]2O)[C@](C)(OC)C[C@@H](C)/C(=N\OCc2c(C)cc(C)cc2C)[C@H](C)[C@H]2OC(=O)O[C@@]21C	32 µg/mL (≈ 36.3 µM)	32 µg/mL (≈ 36.3 µM)	32 µg/mL (≈ 36.3 µM)		16 µg/mL (≈ 18.2 µM)		64 µg/mL (≈ 72.6 µM)	> 256 µg/mL	> 256 µg/mL	64 µg/mL (≈ 72.6 µM)	> 256 µg/mL	> 256 µg/mL	> 256 µg/mL	> 256 µg/mL	> 256 µg/mL	32 µg/mL (≈ 36.3 µM)	> 256 µg/mL	
CC[C@H]1OC(=O)[C@H](C)[C@@H](O[C@H]2C[C@@](C)(OC)[C@@H](O)[C@H](C)O2)[C@H](C)[C@@H](O[C@@H]2O[C@H](C)C[C@H](N(C)C)[C@H]2O)[C@](C)(OC)C[C@@H](C)C(=O)[C@H](C)[C@@H](O)[C@]1(C)O [CLARITHROMYCIN]	8 µg/mL (≈ 10.7 µM)	0.032 µg/mL (≈ 0.0428 µM)	4 µg/mL (≈ 5.35 µM)		0.032 µg/mL (≈ 0.0428 µM)		1 µg/mL (≈ 1.34 µM)	> 256 µg/mL	2 µg/mL (≈ 2.67 µM)	> 256 µg/mL	> 256 µg/mL	> 256 µg/mL	0.25 µg/mL (≈ 0.334 µM)	> 256 µg/mL	> 256 µg/mL	> 256 µg/mL	1 µg/mL (≈ 1.34 µM)	
CC[C@H]1OC(=O)[C@H](C)[C@@H](O[C@H]2C[C@@](C)(OC)[C@@H](O)[C@H](C)O2)[C@H](C)[C@@H](O[C@@H]2O[C@H](C)C[C@H](N(C)C)[C@H]2O)[C@](C)(O)C[C@@H](C)CN(C)[C@H](C)[C@@H](O)[C@]1(C)O [AZITHROMYCIN]	32 µg/mL (≈ 42.7 µM)	0.125 µg/mL (≈ 0.167 µM)	8 µg/mL (≈ 10.7 µM)		0.25 µg/mL (≈ 0.334 µM)		64 µg/mL (≈ 85.4 µM)	> 256 µg/mL	8 µg/mL (≈ 10.7 µM)	> 256 µg/mL	> 256 µg/mL	> 256 µg/mL	1 µg/mL (≈ 1.34 µM)	> 256 µg/mL	> 256 µg/mL	> 256 µg/mL	8 µg/mL (≈ 10.7 µM)	
CC[C@H]1OC(=O)[C@H](C)[C@@H](O/C=C\Cc2cncnc2)[C@H](C)[C@@H](O[C@@H]2O[C@H](C)C[C@H](N(C)C)[C@H]2O)[C@](C)(OC)C[C@@H](C)C(=O)[C@H](C)[C@@H](O)[C@]1(C)O	4 µg/mL (≈ 5.65 µM)	4 µg/mL (≈ 5.65 µM)	1 µg/mL (≈ 1.41 µM)	>16	1 µg/mL (≈ 1.41 µM)	>16	32 µg/mL (≈ 45.2 µM)	> 256 µg/mL	8 µg/mL (≈ 11.3 µM)	> 256 µg/mL	> 256 µg/mL	> 256 µg/mL	8 µg/mL (≈ 11.3 µM)	8 µg/mL (≈ 11.3 µM)	4 µg/mL (≈ 5.65 µM)	> 256 µg/mL	4 µg/mL (≈ 5.65 µM)	
